Activity calls are given as the source filed them. The calls are words filed in the database; no cut-off is given here.

The target of assay [1] is T1, Human immunodeficiency virus type 1 integrase (Human immunodeficiency virus 1, UniProt Q7ZJM1). Kind of assay: Binding affinity to HIV1 integrase by fluorescence anisotrophy. Put shortly: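 Fluorescein-labelled peptide (final 0.05 to 0.1 µM) in 20 mM Tris pH 7.4 at 10 °C; 100 µM IN (taken as monomer) titrated in 20 steps of 10 µl at 15-min intervals. Anisotropy read at ex 480/em 530 nm after each addition; data fitted to Hill equation for Ka (Kd = 1/Ka).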

In assay [2] the test system is Human immunodeficiency virus 1. Kind of assay: Inhibition of HIV1 delta env/VSV-G replication in human sup T1 T-lymphoid […] cells assessed as inhibition of total viral DNA at 12.5 uM after 2 hrs by RT-PCR. It is filed as functional, organism-based. In a few lines:
(§1)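 Sup T1 cells pretreated 2 h with 12.5 µM peptide or 2 µM azidothymidine, then infected with HIV-1 Δenv/VSV-G at m.o.i. 2 for 6 h. Gag and Nef DNA amplified by PCR from 10 ng total cell DNA, 29 cycles.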

For assay [3], the system named is Human immunodeficiency virus 1. Kind of assay: Inhibition of HIV1 delta env/VSV-G replication in human sup T1 T-lymphoid […] cells assessed as inhibition of viral DNA integration by RT-PCR. It is filed as functional, organism-based. Put shortly: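 Sup T1 cells pretreated 2 h with peptide, infected with HIV-1 Δenv/VSV-G at m.o.i. 2 for 24 h. Integrated DNA quantified by two-round Alu-LTR PCR (12 cycles, then 50 real-time cycles) against an HXB2 plasmid standard curve (5 ng to 0.25 fg), quadruplicate samples.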

The target in assay [4] is Human immunodeficiency virus type 1 integrase (Human immunodeficiency virus 1) (UniProt Q7ZJM1). Kind of assay: Inhibition of recombinant HIV1 integrase 3'-end processing activity. Put shortly:
(§2)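 IN (0.8 µM) incubated with peptides; 3'-end processing or strand-transfer activity followed on labelled gel-purified oligonucleotide substrates by gel size shift or specific cleavage.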

For assay [5] the target is unchanged. Kind of assay: Inhibition of recombinant HIV1 integrase strand transfer activity. Put shortly: as §2
Assay [6] deals with Human immunodeficiency virus 1. Kind of assay: Inhibition of HIV1 replication in human T-lymphoid H9 cells assessed as decrease in viral p24 level. It is filed as functional, organism-based. Put shortly: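 H9 cells pretreated 2 h with peptide, infected with wild-type HIV-1 (HXB2, from transfected HEK293T) at m.o.i. 0.1 for 1 h at 37 °C, washed, cultured 10 days; p24 measured by capture immunoassay.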

Assay [7] concerns the target Human immunodeficiency virus type 1 integrase (Human immunodeficiency virus 1) (UniProt Q7ZJM1). Kind of assay: (§3) Inhibition of HIV1 integrase by quantitative ELISA. In a few lines: (§4)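 Overall integration reaction: 390 nM IN preincubated 10 min with peptide, then 1 µM biotin/digoxigenin-labelled duplex oligonucleotide in 20 mM Hepes pH 7.5, 10 mM MgCl2, 10 mM DTT, 10% Me2SO, 5% PEG-8000, 0.1 mg/ml BSA for 1 h at 37 °C. Stopped with EDTA/NaCl/salmon sperm DNA buffer; product read by immunoassay on avidin-coated plates.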

The target is the same in assay [8]. Kind of assay: Inhibition of HIV1 integrase by qualitative integration assay system. In a few lines:
as §2

In assay [9] the test system is Human immunodeficiency virus 1. Kind of assay: Inhibition of HIV1 replication in human TZM-bl cells assessed as beta-galactosidase activity at 2.5 uM. It is filed as functional. In a few lines:
(§5)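 TZM-bl cells carrying TAR-driven β-galactosidase, incubated with peptides, then infected with HIV-1 in 20 µg/ml DEAE-dextran. Cells fixed 2 days post-infection, stained with X-gal, and blue cells counted by light microscopy.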

The subject of assay [10] is Human immunodeficiency virus 1. Kind of assay: Inhibition of HIV1 delta env/VSV-G replication in human sup T1 T-lymphoid […] cells assessed as inhibition of total viral DNA at 2 uM after 2 hrs by RT-PCR. It is filed as functional, organism-based. In a few lines: as §1
Assay [11] concerns Human immunodeficiency virus 1. Kind of assay: Inhibition of HIV1 replication in human TZM-bl cells assessed as beta-galactosidase activity. It is filed as functional, organism-based. Put shortly:
as §5

In assay [12] the target is T1, Human immunodeficiency virus type 1 integrase. The description is as §3. Put shortly: as §4

Human immunodeficiency virus type 1 integrase (Human immunodeficiency virus 1), sequence (Q7ZJM1 as listed by the source): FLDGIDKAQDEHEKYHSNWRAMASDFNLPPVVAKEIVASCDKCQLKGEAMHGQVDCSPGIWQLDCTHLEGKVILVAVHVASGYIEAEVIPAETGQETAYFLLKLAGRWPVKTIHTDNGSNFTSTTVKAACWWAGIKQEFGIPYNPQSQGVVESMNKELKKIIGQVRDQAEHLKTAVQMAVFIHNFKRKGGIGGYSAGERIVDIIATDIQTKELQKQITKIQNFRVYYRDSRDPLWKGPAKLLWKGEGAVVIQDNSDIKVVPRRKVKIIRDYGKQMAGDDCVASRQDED
T1 sequence (Q7ZJM1 whole entry): as the sequence (Q7ZJM1 as listed by the source) above

In general, Kd refers to a measure of binding affinity in units of concentration. Lower therefore signals a tighter complex. The compound `CC[C@H](C)[C@H](NC(=O)[C@H](CC(C)C)NC(=O)[C@H](CCCNC(=N)N)NC(=O)[C@@H](NC(=O)[C@@H](NC(=O)[C@H](CCCCN)NC(=O)[C@H](CC(C)C)NC(=O)[C@H](CC(C)C)NC(=O)[C@H](CCC(=O)O)NC(=O)[C@H](CCC(=O)O)NC(=O)[C@H](CC(=O)O)NC(=O)[C@H](CO)NC(=O)[C@H](CC(=O)O)NC(=O)CNC(=O)[C@H](CO)NC(=O)[C@H](CCCNC(=N)N)NC(=O)CNC(=O)[C@H](C)NC(=O)[C@@H](N)CCSC)[C@@H](C)O)C(C)C)C(=O)N[C@@H](CCCCN)C(=O)N[C@@H](Cc1ccccc1)C(=O)N[C@@H](CC(C)C)C(=O)N[C@@H](Cc1ccc(O)cc1)C(=O)N[C@@H](CCC(N)=O)C(=O)N[C@@H](CO)C(=O)N[C@@H](CC(N)=O)C(=O)N1CCC[C@H]1C(=O)N1CCC[C@H]1C(=O)N1CCC[C@H]1C(=O)N[C@@H](CO)C(=O)O` gave a Kd in [1] of 6.5 µM. The result in [2] was inactive.
Regarding `CC[C@H](C)[C@H](NC(=O)[C@H](CC(C)C)NC(=O)[C@H](CCCNC(=N)N)NC(=O)[C@@H](NC(=O)[C@@H](NC(=O)[C@H](CCCCN)NC(=O)[C@@H](N)CC(C)C)[C@H](C)O)C(C)C)C(=O)N[C@@H](CCCCN)C(=O)N[C@@H](Cc1ccccc1)C(=O)N[C@@H](CC(C)C)C(=O)N[C@@H](Cc1ccc(O)cc1)C(=O)N[C@@H](CCC(N)=O)C(=O)N[C@@H](CO)C(=O)N[C@@H](CC(N)=O)C(=O)N1CCC[C@H]1C(=O)O`, the outcome in [3], in assay [4] and in assay [5] was Active.
With `CC[C@H](C)[C@H](NC(=O)[C@H](CO)NC(=O)[C@H](Cc1c[nH]c2ccccc12)NC(=O)[C@@H](NC(=O)[C@H](CCCNC(=N)N)NC(=O)CNC(=O)[C@H](CO)NC(=O)[C@@H]1CCCN1C(=O)[C@H](CO)NC(=O)[C@@H](NC(=O)[C@H](CCCNC(=N)N)NC(=O)[C@H](Cc1ccc(O)cc1)NC(=O)[C@H](CC(C)C)NC(=O)CNC(=O)[C@@H](N)CC(C)C)[C@H](C)O)[C@@H](C)CC)C(=O)O`, the outcome in assay [6], in assay [8] and in assay [9] was inactive. Moreover, the result in assay [7] was Active.
`CSCC[C@H](N)C(=O)N[C@@H](C)C(=O)NCC(=O)N[C@@H](CCCNC(=N)N)C(=O)N[C@@H](CO)C(=O)NCC(=O)N[C@@H](CC(=O)O)C(=O)N[C@@H](CO)C(=O)N[C@@H](CC(=O)O)C(=O)N[C@@H](CCC(=O)O)C(=O)N[C@@H](CCC(=O)O)C(=O)N[C@@H](CC(C)C)C(=O)N[C@@H](CC(C)C)C(=O)N[C@@H](CCCCN)C(=O)N[C@H](C(=O)O)[C@@H](C)O`: the outcome in [4] and in assay [5] was inactive.
As for `Cc1cn([C@H]2C[C@H](N=[N+]=[N-])[C@@H](CO)O2)c(=O)[nH]c1=O`, the result in assay [10] was Active.
With H-DEELLKTVRLIKFLY-OH, the outcome in assay [4] and in assay [5] was Active.
In the case of H-FRKLIYLTKVL-OH, the outcome in assay [6], in assay [8] and in assay [9] was inactive. Further, the result in [7] was Active.
On to H-FVSTHFSVPASPWLLLIDIV-OH, for which the Kd in assay [1] turned out to be 7.5 µM.
Consider H-GWILSTYLGRPAEPV-OH, for which the result in assay [5] was inactive.
The IC50 is the concentration at which inhibition is half-maximal. Low readings indicate higher potency, high ones lower potency. As usually defined, the inhibition is the change of the read-out against control, counted positive when it falls. In the case of H-LKTVRLIKFLY-OH [LKTVRLIKFLY], in assay [1], the Kd worked out at 2.8 µM. For the same compound, in assay [11], the Activity entry was “Dose-dependent effect”. Besides, the outcome in [6], in assay [4] and in [5] was Active. Also, in [12], the IC50 came out at 25 µM. Also, in assay [9] (Human immunodeficiency virus 1, TZM-bl), the inhibition at 2.5 µM came out at 70%. Besides, the outcome in [2] was inactive.
H-QRQIRSISGWILSTY-OH: the result in [4] and in assay [5] was Active.
For the compound H-QRQIRSISGWILSTYLGRPAEPVPLQ-OH, binding in assay [1] was put at a Kd of 11.2 µM.
On to H-RLIKFLYQSNPPPSP-OH, for which the result in assay [4] and in assay [5] was inactive.
Compound H-RSISGWILSTYLGRP-OH yielded a Kd in assay [1] of 6.9 µM. Also, the Activity entry in assay [11] was “Dose-dependent effect”. Further, the result in assay [6], in assay [3], in assay [9], in assay [4] and in [5] was Active. The IC50 in [12] amounted to 25 µM. In [2], the outcome was inactive.
On to H-SGDSDEELLKTVRLI-OH, for which, in assay [4], the result was Active. Further, the outcome in assay [5] was inactive.
In the case of H-STYLGRPAEPVPLQL-OH, the result in [4] and in assay [5] was inactive.
As for H-WRERQRQIRSISGWI-OH, the result in assay [4] and in assay [5] was inactive.

(Values after ChEMBL document CHEMBL1156455, “Interaction between HIV-1 Rev and integrase proteins: a basis for the development of anti-HIV peptides” (J Biol Chem, 2007).)
